The ED50 is the dose at which the effect has come halfway, by size or by number of responders. The term Inhibition denotes the relative decrease from the control value, in per cent. Read a high Inhibition as a response far below the control.

Results on 28 compounds are retold here after ChEMBL document CHEMBL1124244, “Design and synthesis of a series of combined vasodilator/beta-adrenoceptor antagonists based on 6-arylpyridazinones” (1988).

Experiment [1] deals with Beta-1 adrenergic receptor (Homo sapiens) (UniProt P08588). The settings on record: Felis catus.
The subject of experiment [2] is Rattus norvegicus. Description: Dose required to produce a fall in blood pressure of 40 mmHg in the anesthetized rat. The experiment is classed as functional. The procedure, abridged:
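Anesthetized normotensive rats dosed by intravenous injection. ED40 (μmol kg⁻¹) is dose lowering blood pressure by 40 mmHg, taken from a dose-response curve. At least three animals, minimum three doses; 95% confidence intervals via Fieller's theorem.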

Experiment [3] deals with Rattus norvegicus. Description: Dose required to produce a 50% increase in blood flow to the autoperfused hindquarters of the anesthetized rat. The experiment is classed as functional. The procedure, abridged:
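Anesthetized normotensive rats with autoperfused hindquarters. Intravenous bolus doses. ED50 (μmol kg⁻¹) is dose giving 50% increase in hindquarter blood flow, read from a dose-response curve. At least three animals at a minimum of three doses; 95% confidence intervals by Fieller's theorem.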

In experiment [4] the target is Adrenergic receptor beta (Homo sapiens) (UniProt P08588+P07550+P13945). Description: Intrinsic Sympathomimetic Activity (ISA) determined from the ratio of the maximal compound and isoprenaline induced tachycardia in anesthetized ganglion blocked cats following intravenous administration. The experiment is classed as functional, organism-based. As to conditions: Felis catus; target entry is the homologue from another species. Put shortly:
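Ganglion-blocked (pempidine 5 mg kg⁻¹ iv) anesthetized cats at 37 °C; heart rate from blood pressure pulse. Full isoprenaline dose-response (0.01–10 μg kg⁻¹) obtained first. Cannula washed with saline, then cumulative iv dose-response to compound in 50% PEG 400, raised until maximal heart-rate increase. ISA is the ratio of maximal compound-induced to isoprenaline-induced tachycardia.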

Experiment [5] addresses Beta-1 adrenergic receptor (Homo sapiens) (UniProt P08588). Description: Beta-1 adrenergic receptor antagonsim of compound expressed as inhibition of isoprenaline-induced tachycardia in the ganglion-blocked anesthetized cat. The experiment is classed as functional. As to conditions: Felis catus. Put shortly:
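Ganglion-blocked anesthetized cats (pempidine 5 mg kg⁻¹ iv, left to stabilize; rectal temperature held at 37 °C; heart rate from blood pressure pulse). Compounds given iv via cephalic vein. ID50 is dose for 50% inhibition of standard isoprenaline-induced tachycardia. Percent inhibition logit-transformed; ≥3 animals, ≥3 doses; 95% confidence limits by Fieller's theorem.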

For experiment [6], the system named is Felis catus. Description: Intrinsic Sympathomimetic Activity(ISA) determined from the ratio of the maximal compound and isoprenaline induced tachycardia in anesthetized ganglion blocked cats following intravenous administration. The experiment is classed as functional. The procedure, abridged: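 Anaesthetised cats; cephalic vein cannulated; rectal temperature held at 37 °C. Ganglion block with pempidine 5 mg kg⁻¹ iv, then waited for BP and heart rate to stabilise. Heart rate taken from the BP pulse. Isoprenaline tachycardia curve run at 0.01–10 μg kg⁻¹ iv, then a cumulative compound curve in 50% PEG 400, raised to maximal tachycardia. ISA = maximal compound/isoprenaline tachycardia ratio.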

Experiment [7] relates to Felis catus. Description: Beta-1-adrenoceptor antagonsim of compound expressed as inhibition of isoprenaline-induced tachycardia in the ganglion-blocked anesthetized cat at 10 uM/Kg dose. The experiment is classed as functional.

Chain of Beta-1 adrenergic receptor (Homo sapiens) (P08588 whole entry, looked up): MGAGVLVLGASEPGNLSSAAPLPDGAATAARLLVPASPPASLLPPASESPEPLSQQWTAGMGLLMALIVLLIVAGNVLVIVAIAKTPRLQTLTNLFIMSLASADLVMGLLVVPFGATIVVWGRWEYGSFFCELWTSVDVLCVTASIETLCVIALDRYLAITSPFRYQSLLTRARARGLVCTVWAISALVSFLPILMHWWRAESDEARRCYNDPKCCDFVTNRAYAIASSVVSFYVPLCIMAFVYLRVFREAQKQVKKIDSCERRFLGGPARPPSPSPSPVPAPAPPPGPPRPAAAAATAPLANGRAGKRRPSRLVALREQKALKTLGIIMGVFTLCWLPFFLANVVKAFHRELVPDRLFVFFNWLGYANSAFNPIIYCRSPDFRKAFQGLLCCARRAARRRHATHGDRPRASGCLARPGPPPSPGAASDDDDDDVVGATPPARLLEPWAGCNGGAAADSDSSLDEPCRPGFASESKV

Turning to `COc1ccccc1OCC(O)CNCCC(=O)Nc1ccc(C2=NNC(=O)CC2)cc1` (stereo unspecified), the ID50 in experiment [1] turned out to be 0.7 µmol/kg. For the same compound, the ED40 in the experiment with Rattus norvegicus [2] is 11 µM/kg. In the experiment with Rattus norvegicus [3], this compound yielded an ED50 of 4.3 µmol/kg. The ISA in experiment [4] was found to be 0.6.
`Cc1ccccc1OCC(O)CNCCC(=O)Nc1ccc(C2=NNC(=O)CC2C)cc1` (stereo unspecified) showed an ED40 in the experiment with Rattus norvegicus [2] of 0.5 µM/kg. The compound also came in with an ED50 with Rattus norvegicus [3] of 2 µmol/kg. Also, in experiment [4], the ISA amounted to 0.59.
In the case of `Cc1cccc(OCC(O)CNCCC(=O)Nc2ccc(C3=NNC(=O)CC3C)cc2)c1C` (stereo unspecified), the ID50 in experiment [1] stood at 0.6 µmol/kg. For the same compound, the ED40 in the experiment on Rattus norvegicus [2] was determined as 2.5 µM/kg. Besides, in the experiment on Rattus norvegicus [3], the 50% effect level (ED50) was put at a dose of 2.4 µmol/kg. For the same compound, the ISA in experiment [4] was found to be 0.14.
On to `NNc1nncc2ccccc12` [HYDRALAZINE], for which the ED40 with Rattus norvegicus [2] amounted to 1 µM/kg. Also, in the experiment with Rattus norvegicus [3], the ED50 is 0.6 µmol/kg.
`Cc1ccccc1OCC(O)CNCC(=O)Nc1ccc(C2=NNC(=O)CC2)cc1` (stereo unspecified): the ID50 in experiment [5] is 9 µmol/kg. Moreover, the ED40 in the experiment with Rattus norvegicus [2] came out at 6 µM/kg. In addition, the ED50 in the experiment on Rattus norvegicus [3] was found to be 2 µmol/kg. Also, in experiment [4], the ISA came out at 0.55.
For the compound `Cc1ccccc1OCC(O)CNCCC(=O)Nc1ccc(C2=NNC(=O)CC2)cc1` (stereo unspecified), the ID50 in experiment [1] was found to be 1.4 µmol/kg. The same compound showed an ED40 in the experiment with Rattus norvegicus [2] of 9.4 µM/kg. The 50% effect level in the experiment with Rattus norvegicus [3] (ED50) was put at a dose of 6 µmol/kg. For the same compound, the ISA in experiment [4] was 0.14.
With `COCCc1ccc(OCC(O)CNCCC(=O)Nc2ccc(C3=NNC(=O)CC3C)cc2)cc1` (stereo unspecified), the ID50 in experiment [1] came out at 2 µmol/kg. Also, in the experiment on Rattus norvegicus [2], the ED40 came to 3 µM/kg. Further, the ED50 in the experiment on Rattus norvegicus [3] turned out to be 6 µmol/kg. Further, in experiment [4], the ISA is 0.04.
For `CC1CC(=O)NN=C1c1ccc(NC(=O)CCN)cc1` (stereo unspecified), the ED40 with Rattus norvegicus [2] was found to be 0.2 µM/kg. Further, the 50% effect level in the experiment with Rattus norvegicus [3] (ED50) was put at a dose of 0.2 µmol/kg.
`N#Cc1ccccc1OCC(O)CNCC(=O)Nc1ccc(C2=NNC(=O)CC2)cc1` (stereo unspecified): in the experiment on Rattus norvegicus [2], the ED40 is 30 µM/kg. Further, the 50% effect level with Rattus norvegicus [3] (ED50) was put at a dose of 14 µmol/kg. Moreover, the ISA in experiment [4] came to 0.55.
Regarding `COc1ccccc1OCC(O)CNCC(=O)Nc1ccc(C2=NNC(=O)CC2)cc1` (stereo unspecified), the ID50 in experiment [1] was 10 µmol/kg. In the experiment on Rattus norvegicus [2], this compound gave an ED40 of 11.5 µM/kg. In the experiment on Rattus norvegicus [3], this compound showed an ED50 of 4.6 µmol/kg. In addition, the ISA in experiment [4] turned out to be 0.42.
Turning to `CC(C)NCC(O)COc1cccc2[nH]ccc12` (stereo unspecified) [PINDOLOL], the ISA in the experiment with Felis catus [6] is listed as 0.7.
Compound `N#Cc1ccccc1OCC(O)CNCCC(=O)Nc1ccc(C2=NNC(=O)CC2)cc1` (stereo unspecified) showed an ID50 in experiment [1] of over 1 µmol/kg. This compound also returned an ED40 in the experiment with Rattus norvegicus [2] of 3.5 µM/kg. In the experiment with Rattus norvegicus [3], this compound yielded an ED50 of 1.7 µmol/kg.
For `CC(=O)Nc1ccc(C2=NNC(=O)CC2)cc1`, the ED40 in the experiment with Rattus norvegicus [2] was 1 µM/kg. The ED50 in the experiment on Rattus norvegicus [3] worked out at 4 µmol/kg.
The like results for `Nc1ccc(-c2ccc(O)nn2)cc1` were, in that order, 1 µM/kg and 20 µmol/kg.
In experiment [1], `CC(C)(C)NCC(O)COc1ccccc1-c1ccc(NN)nn1` (stereo unspecified) [PRIZIDILOL] came in with an ID50 of 0.06 µmol/kg. For the same compound, the ED40 with Rattus norvegicus [2] amounted to 14 µM/kg. For the same compound, in the experiment with Rattus norvegicus [3], the ED50 is 10 µmol/kg. In experiment [4], the ISA is 0.2.
The compound `O=C1CCC(c2ccc(NC(=O)CNCC(O)COc3cccc4ccccc34)cc2)=NN1` (stereo unspecified) gave an ED40 in the experiment with Rattus norvegicus [2] of 28 µM/kg. Besides, in the experiment on Felis catus [7], the Inhibition was 30%. Further, in the experiment on Rattus norvegicus [3], it took a dose of 1.4 µmol/kg to reach the 50% effect level (ED50). Further, the ISA in experiment [4] was 0.1.
In experiment [1], `C=CCOc1ccccc1OCC(O)CNC(C)C` (stereo unspecified) displayed an ID50 of 0.04 µmol/kg. Further, in experiment [4], the ISA was found to be 0.2.
The compound `CC1CC(=O)NN=C1c1ccc(NC(=O)CCNCC(O)COc2cccc3[nH]ccc23)cc1.Cl` (stereo unspecified) had an ID50 in experiment [1] of 0.09 µmol/kg. Further, the ED40 in the experiment on Rattus norvegicus [2] amounted to 2.9 µM/kg. In the experiment on Rattus norvegicus [3], this compound yielded an ED50 of 4.4 µmol/kg. Moreover, in experiment [4], the ISA is 0.46.
`CC1CC(=O)NN=C1c1ccc(NC(=O)CCNCC(O)COc2ccccc2S(C)(=O)=O)cc1.Cl` (stereo unspecified) came in with an ID50 in experiment [1] of 4 µmol/kg. In the experiment on Rattus norvegicus [2], this compound gave an ED40 of 3.9 µM/kg. In addition, in the experiment on Rattus norvegicus [3], the ED50 was 2.4 µmol/kg. The ISA in experiment [4] is under 0.3.
As for `Cc1ccccc1OCC(O)CNCC(=O)Nc1ccc(C2=NNC(=O)CC2C)cc1` (stereo unspecified), the ID50 in experiment [1] was over 5 µmol/kg. This compound gave an ED40 in the experiment on Rattus norvegicus [2] of under 2 µM/kg. The compound further yielded an ED50 in the experiment on Rattus norvegicus [3] of 2.7 µmol/kg.
As for `COc1ccccc1OCC(O)CNCC(=O)Nc1ccc(C2=NNC(=O)CC2C)cc1` (stereo unspecified), the ID50 in experiment [1] was 2.6 µmol/kg. In addition, the ED40 with Rattus norvegicus [2] is under 4 µM/kg. In the experiment on Rattus norvegicus [3], this compound displayed an ED50 of 3 µmol/kg. Besides, the ISA in experiment [4] is 0.37.
Turning to `CC1CC(=O)NN=C1c1ccc(NC(=O)CCNCC(O)COc2ccccc2N2CCOCC2)cc1` (stereo unspecified), in experiment [1], the ID50 stood at 0.5 µmol/kg. Besides, the ED40 with Rattus norvegicus [2] worked out at 3.6 µM/kg. Moreover, the ED50 in the experiment on Rattus norvegicus [3] stood at 1.8 µmol/kg. Also, in experiment [4], the ISA was found to be 0.24.
As for `CC(=O)Nc1ccc(C2=NNC(=O)CC2C)cc1` (stereo unspecified), the ED40 in the experiment with Rattus norvegicus [2] is 0.18 µM/kg. Besides, the ED50 with Rattus norvegicus [3] came to 0.1 µmol/kg.
Consider `CC1CC(=O)NN=C1c1ccc(NC(=O)CCNCC(O)COc2ccc(CCOCC3CC3)cc2)cc1` (stereo unspecified), for which the ID50 in experiment [1] came out at 1 µmol/kg. Besides, in the experiment on Rattus norvegicus [2], the ED40 was 2.4 µM/kg. In the experiment with Rattus norvegicus [3], this compound displayed an ED50 of 1.6 µmol/kg. In addition, the ISA in experiment [4] was 0.05.
The like results for `COc1ccccc1OCC(O)CNCCC(=O)Nc1ccc(C2=NNC(=O)CC2C)cc1` (stereo unspecified) were, in that order, 0.7 µmol/kg, 2 µM/kg, 3 µmol/kg and 0.48.
The like results for `CC1CC(=O)NN=C1c1ccc(NC(=O)CNCC(O)COc2ccccc2C#N)cc1` (stereo unspecified) were, in that order, over 8 µmol/kg, 2 µM/kg, 0.9 µmol/kg and 0.53.
`CC1CC(=O)NN=C1c1ccc(NC(=O)CCNCC(O)COc2ccccc2C#N)cc1` (stereo unspecified) showed an ED40 in the experiment with Rattus norvegicus [2] of 1 µM/kg. In the experiment with Rattus norvegicus [3], it took a dose of 2.3 µmol/kg to reach the 50% effect level (ED50). Also, in experiment [4], the ISA was found to be 0.63.
In turn, `Br.CC1CC(=O)NN=C1c1ccc(NC(=O)CCNCC(O)COc2ccccc2)cc1` (stereo unspecified) yielded an ED40 in the experiment on Rattus norvegicus [2] of 0.6 µM/kg. In the experiment on Rattus norvegicus [3], this compound showed an ED50 of 1.5 µmol/kg. Further, the ISA in experiment [4] was found to be 0.86.
